Hits are enriched below; roughly 1.8% of the tested compounds scored in any of these assays.
CHRM5 antagonist: antagonists of human muscarinic M5 receptor (CHRM5) | AID 624040 | 0.59% of 360,000 active | P08912 | CHO-hM5 cells, Fluo-8 calcium fluorescence, ACh EC80 | inhibition, % at 3 µM;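 active = inhibition above a per-plate cutoff, the mean of that plate's test compounds plus 3 SD, cut at about 27% in these data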;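 note: 0% = acetylcholine EC80 with DMSO and 100% = DMSO without agonist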
M5 PAM: CHRM5 positive allosteric modulation | P08912 | CHO-K1 hM5, Fluo-8 calcium, ACh EC20 PAM; 0% = ACh EC20, 100% = ACh EC100 | activation, % at 3 µM | 0.3% of 360,000 active | AID 624038;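 active = activation above the run cutoff, the mean activation of all test compounds plus 3 SD, cut at about 18% in these data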
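Assay system: CHO-K1 hM5 cells. Also added: acetylcholine at EC20 concentration, added after compound. Dosing: 3 µM, single dose. Times: compound preincubation 140 s before EC20 acetylcholine addition. Signal: Fluo-8 calcium fluorescence. Measure: % activation relative to EC20 and EC100 ACh responses. Repeats: singlicate, one well per test compound.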
CHRM4 PAM: potentiates acetylcholine response at human M4 receptor; P08173; CHO-K1 hM4/Gqi5, Fluo-8 calcium fluorescence, ACh EC20; 0% = ACh EC20, 100% = maximal ACh; activation, % at 3 µM; 0.4% of 360,000 active; AID 624126;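 active = activation above its plate's cutoff, the mean activation of sample wells plus 3 SD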
Target sequence (P08173 whole entry, looked up): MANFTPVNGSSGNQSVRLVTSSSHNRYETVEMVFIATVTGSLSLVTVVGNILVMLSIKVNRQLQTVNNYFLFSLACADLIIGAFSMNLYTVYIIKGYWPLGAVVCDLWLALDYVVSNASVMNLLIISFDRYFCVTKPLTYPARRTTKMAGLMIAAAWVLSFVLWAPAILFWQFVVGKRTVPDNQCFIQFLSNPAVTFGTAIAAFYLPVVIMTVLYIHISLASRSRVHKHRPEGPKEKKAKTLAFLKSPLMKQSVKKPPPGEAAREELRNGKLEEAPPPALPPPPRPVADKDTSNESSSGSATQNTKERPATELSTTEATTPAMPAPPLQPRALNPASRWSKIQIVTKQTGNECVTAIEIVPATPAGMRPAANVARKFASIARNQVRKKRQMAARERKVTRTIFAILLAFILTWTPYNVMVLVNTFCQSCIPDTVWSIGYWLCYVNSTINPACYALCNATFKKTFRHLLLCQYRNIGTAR
M4 ag: CHRM4 agonism in calcium assay. CHO-K1 hM4/Gqi5, Fluo-8 calcium fluorescence; vehicle 0%, full acetylcholine response 100%. AID 624127. activation, % at 3 µM. 0.14% of 360,000 active;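 active = activation above the run mean over all test wells plus 3 SD, cut at about 32% in these data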;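 note: peak over basal fluorescence ratio per well then scaled between controls; 0% = DMSO wells and 100% = acetylcholine at EC100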
M5 ag: agonists of human muscarinic M5 receptor (CHRM5); P08912; CHO-K1 hM5 cells, Fluo-8 calcium fluorescence; 0% DMSO wells, 100% maximal acetylcholine response; activation, % at 3 µM; 0.19% of 360,000 active;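 active = activation above the run's mean over test compounds plus 3 SD, cut at about 23% in these data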;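 note: signal is peak over basal fluorescence ratio across the kinetic read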
CHRM4 antagonist: blocks acetylcholine activation of human M4 receptor; CHO-hM4 cells, ACh EC80, Fluo-8 calcium fluorescence; inhibition, % at 3 µM; 0.73% of 360,000 active;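 active = inhibition above its plate's cutoff, the mean inhibition of sample wells plus 3 SD, cut at about 27% in these data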;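 note: 0% = acetylcholine EC80 with DMSO and 100% = DMSO without agonist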
* = called active by the depositor; ! = a repeat was not active.

SMILES	CHRM5 antagonist	M5 PAM	CHRM4 PAM	M4 ag	M5 ag	CHRM4 antagonist
OCc1cc(-c2ccccn2)no1	-1.1	5.3	9.5	2.4	0.8	1.7
COc1ccc(NC(=S)NC(NC(=O)c2ccc(Cl)cc2Cl)C(Cl)(Cl)Cl)c([N+](=O)[O-])c1 (stereo not given)	27.7*	-21.3	-1.1	10.6	6.2	-3.2
Oc1ccc(Cl)cc1/C=N/c1nccs1	-3.8	-0.7	4.0	1.0	-1.7	6.8
NC(=O)C1CCN(c2cc(Cl)nc(N)n2)CC1	-11.2	1.0	25.8*	1.9	-5.5	-15.4
COc1ccc(C(C#N)CC(=O)c2ccc(OCc3ccccc3)c(OC)c2)cc1OC (stereo not given)	17.9	5.3	4.6	1.8	2.7	-8.6
CCSc1ncc(Cl)c(C(=O)Nc2ccc(S(=O)(=O)Nc3onc(C)c3C)cc2)n1	47.5*	3.3	10.3	0.0	3.9	1.0
O=C(NCc1ccccc1)c1ccc(CN2CCOCC2)cc1	-0.6	-1.3	1.3	0.0	0.8	-12.6
CN1C(=O)/C(=C/c2ccccc2Cl)Sc2ccc(C(=O)N3CCCC3)cc21	-2.9	8.7	-1.8	2.2	20.6	-3.1
COc1ccc(OC)c(CNS(=O)(=O)c2c(C)nc3scc(C)n3c2=O)c1	-9.1	-2.4	-1.4	1.4	-0.7	-3.1
CCOC(=O)CN1C(=O)CSc2ccccc21	5.2	-4.5	8.2	0.4	0.8	32.9*
Cc1cc(Br)cn2c(Cc3cccc(F)c3)c(C3CCCCC3)nc12	1.9	-3.4	-0.2	-0.8	-1.4	-9.1
CCN(CC)CC#CCC(O)(c1ccccc1)c1ccccc1	28.9*	-35.1	-25.2	3.5	-16.4	32.4*
COc1ccc(C)cc1NC(=O)CCC(=O)Nc1nnc(C2CCCCC2)s1	-1.8	5.0	1.5	1.5	-3.2	-6.6
COc1ccc(NS(=O)(=O)c2ccc(-c3coc(C)n3)cc2)cc1OC	50.8*	-13.6	-14.2	27.5	7.2	46.9*
CCCCNc1c(-c2ccc(-c3ccc(C(C)=O)cc3)c(OC)c2)nc2cc(C)ccn12	17.1	-36.1	-13.1	6.5	-9.8	25.4
Cc1ccc2nc(N(CCCN(C)C)C(=O)COc3ccc(Cl)cc3)sc2c1	-1.9	7.8	-14.9	37.9*	0.7	15.5
CC(C)(C)C(=O)OCc1nc(-c2ccc(C(F)(F)F)cc2)cs1	-15.2	18.5*	13.8	0.3	4.7	-3.8
CC1CC1c1ccc(/C=C(\C#N)C(=O)Nc2cc(Cl)ccc2Cl)o1 (stereo not given)	-4.1	9.4	20.8*	1.0	1.4	-6.1
O=C1C2CCCCC2C(=O)N1c1ccc(NC2CCN(Cc3ccccc3)CC2)c([N+](=O)[O-])c1 (stereo not given)	31.8*	-22.7	-40.3	0.8	-19.4	15.6
CCN1CCN(c2ccc(S(=O)(=O)N3CCCCC3)cc2NC(=O)Cc2ccccc2)CC1	5.3	-1.6	-6.5	0.8	-1.5	12.4
COc1cccc(NC(=O)CSCC(=O)Nc2ccccc2)c1	-7.3	-3.1	-4.0	1.2	1.8	-3.4
COc1ccc(CCC(=O)O)c(C(CC(=O)O)C(=O)O)c1OS(=O)(=O)c1ccc(C)cc1 (stereo not given)	-5.1	0.1	5.2	-0.1	0.2	0.1
CC(=NOC(=O)c1ccc(I)cc1)c1nccs1	4.5	4.0	2.6	2.4	-0.5	-0.9
CC(C)Sc1cc(N2CCOCC2)nc(-c2ccccc2)n1	-5.1	4.9	31.9*	-1.2	2.5	-12.2
COc1ccccc1CNc1ncnc2sccc12	27.3*	-13.1	-5.2	12.6	5.2	0.9
COc1ccccc1NC(=O)CSCc1nc2ccccc2[nH]1	-1.2	-1.8	20.9*	2.1	-1.8	-4.1
Nc1c(C(=O)NCc2ccccc2)nnn1Cc1ccccc1	8.9	-1.4	3.8	5.9	8.2	-11.3
Cc1ccc(NC(=O)C2(C)Cc3ccccc3C(=O)O2)cc1 (stereo not given)	-10.0	16.3	24.8*	1.7	3.1	-4.9
